In ChEMBL document CHEMBL1142569, “Two new hepatoprotective stilbene glycosides from Acer mono leaves” (J Nat Prod, 2005):
Activity calls are given as the source filed them. No cut-off for these calls is given here.

tested on: Hepatocyte; assay: Hepatoprotective activity against H2O2-induced hepatotoxicity in Wistar rat hepatocytes assessed as reduction in glutamic pyruvate transaminase release at 100 uM after 1 hr relative to control; assay type: functional, cell-based

SMILES | Activity
COc1cc(C2Oc3cc([C@H]4Oc5cc(O)cc(O)c5C(=O)[C@@H]4O)ccc3OC2CO)ccc1O (stereo not given in full) | Active

tested on: Hepatocyte; assay: Hepatoprotective activity against H2O2-induced hepatotoxicity in Wistar rat hepatocytes assessed as reduction in glutamic pyruvate transaminase release after 1 hr relative to control; assay type: functional, cell-based
Method in brief: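 Hepatocytes from male Wistar rats were isolated by collagenase perfusion and cultured for one day after plating. Cells were pretreated with or without compound for 1 h, then exposed to 12 mM H2O2 for 1.5 h. GPT released into the medium was measured by the Reitman-Frankel method. Relative protection (%) = 100 × (H2O2-treated − sample)/(H2O2-treated − unchallenged control). Mean ± SD, n = 3.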

SMILES | Activity
COc1cc(/C=C/c2ccc(O)cc2)cc(O[C@@H]2O[C@H](CO[C@@H]3OC[C@](O)(CO)[C@H]3O)[C@@H](O)[C@H](O)[C@H]2O)c1 | Active
O=C1C[C@@H](c2ccc(O)c(O)c2)Oc2cc(O)cc(O)c21 | inactive
O=C1C[C@@H](c2ccc(O)cc2)Oc2cc(O[C@@H]3O[C@H](CO)[C@@H](O)[C@H](O)[C@H]3O)cc(O)c21 | inactive
O=c1ccoc2cc(O[C@@H]3O[C@H](CO)[C@@H](O)[C@H](O)[C@H]3O)cc(O)c12 | inactive
O=C1C[C@@H](c2ccc(O)cc2)Oc2cc(O)cc(O)c21 | inactive
COc1cc(/C=C/c2ccc(O)cc2)cc(O[C@@H]2O[C@H](CO)[C@@H](O)[C@H](O)[C@H]2O)c1 | Active
C[C@@H]1O[C@@H](Oc2c(-c3ccc(O)c(O)c3)oc3cc(O)cc(O)c3c2=O)[C@H](O)[C@H](O)[C@H]1O | inactive
O=c1c(O)c(-c2ccc(O)c(O)c2)oc2cc(O)cc(O)c12 | Active
O=C1C[C@@H](c2ccc(O)c(O)c2)Oc2cc(O[C@@H]3O[C@H](CO)[C@@H](O)[C@H](O)[C@H]3O)cc(O)c21 | inactive
